Drawing on ChEMBL document CHEMBL1151805, “Effect of guggulsterone and cembranoids of Commiphora mukul on pancreatic phospholipase A(2): role in hypocholesterolemia” (J Nat Prod, 2009), this text covers Kd, Activity and Ki(app) (mole fraction) for five molecules.

One may read the Kd as the equilibrium constant for the complex coming apart.

The target in test [1] is T1, Phospholipase A2 (Homo sapiens, UniProt P04054). The test can be described thus: Binding affinity to human pancreatic recombinant 1B PLA2 expressed in Escherichia coli by resonance energy transfer assay in presence of trimethyl-ammonium-diphenylhexatriene. The essentials: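 Aqueous-phase binding measured as bile-salt quenching of the resonance energy transfer signal from the hPLA2–trimethyl-ammonium-diphenylhexatriene complex. Kd was derived from the quenching.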
Target sequence in this assay (P04054 whole entry): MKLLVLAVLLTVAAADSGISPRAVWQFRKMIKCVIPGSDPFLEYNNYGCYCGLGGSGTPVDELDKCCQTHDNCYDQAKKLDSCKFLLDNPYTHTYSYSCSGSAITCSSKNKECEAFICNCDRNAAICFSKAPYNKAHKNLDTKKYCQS

Test [2] deals with T1, Phospholipase A2. The test is described as follows: Binding affinity to human pancreatic recombinant 1B PLA2 expressed in Escherichia coli at 100 uM by saturation transfer difference NMR spectroscopy.
Target sequence in this assay (P04054 23-148 limits assumed): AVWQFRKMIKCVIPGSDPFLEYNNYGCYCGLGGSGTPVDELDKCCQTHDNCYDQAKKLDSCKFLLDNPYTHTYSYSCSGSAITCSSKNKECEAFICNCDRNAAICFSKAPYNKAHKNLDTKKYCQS
A further test is filed under the species Sus scrofa. The test is described as follows: Binding affinity to pig PLA2 at 100 uM by saturation transfer difference NMR spectroscopy. A digest of the protocol: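 STD NMR at 15 °C in 20 mM bicarbonate in D2O, pH 7.5, with 100 µM ligand and 7 µM pig pancreatic PLA2. Difference of on- and off-resonance irradiation by phase cycling, coadded from 6144 scans.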

Test [3] deals with T1, Phospholipase A2. The test can be described thus: Reduction in human pancreatic recombinant 1B PLA2 activity expressed in Escherichia coli assessed as hydrolysis of cholate-activated 1,2-dimyristoyl-sn-3-glycerophosphocholine vesicles.
Target sequence in this assay (P04054 23-148 limits assumed): as above
Test [4] addresses T1, Phospholipase A2. The test is described as follows: Apparent inhibition of human pancreatic recombinant 1B PLA2 expressed in Escherichia coli assessed as hydrolysis rate of 1,2-dimyristoyl-sn-3-glycerophosphocholine vesicles in presence of cholate.
Target sequence in this assay (P04054 23-148 limits assumed): as above
The target in test [5] is T1, Phospholipase A2.
Target sequence in this assay (P04054 23-148 limits assumed): as above
Test [6] concerns the target T1, Phospholipase A2. The test is described as follows: Increase in human pancreatic recombinant 1B PLA2 activity expressed in Escherichia coli assessed as hydrolysis rate of 1,2-dimyristoyl-sn-3-glycerophosphocholine vesicles in absence of cholate. A digest of the protocol:
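pH-stat titration of hydrolysis of sonicated 1 mM DMPC vesicles, started with 2 to 10 pM hPLA2, titrated with 1 mM 2-aminopropanediol base. Buffer was 5 mM CaCl2, 1 mM NaCl, 0.1 mM EDTA, pH 8.0, 24 ± 0.1 °C, under nitrogen. Test compound was present at 0.03 or 0.007 MF.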
Target sequence in this assay (P04054 23-148 limits assumed): as above

Activity calls are given as the source filed them. The rule behind the calls is not given here.

As for `C[C@H](CCC(=O)O)[C@H]1CC[C@H]2[C@@H]3[C@H](O)C[C@@H]4C[C@H](O)CC[C@]4(C)[C@H]3C[C@H](O)[C@]12C` [CHOLIC ACID], the Kd on Phospholipase A2 [1] was over 150 µM. Besides, the result at Phospholipase A2 [2] and in the test filed under Sus scrofa was Active.
As to `C[C@H](CCC(=O)NCCS(=O)(=O)O)[C@H]1CC[C@H]2[C@@H]3CC[C@@H]4C[C@H](O)CC[C@]4(C)[C@H]3C[C@H](O)[C@]12C`, on Phospholipase A2 [2], the result was Active.
With `C[C@H](CCC(=O)O)[C@H]1CC[C@H]2[C@@H]3[C@H](O)C[C@@H]4C[C@H](O)CC[C@]4(C)[C@H]3CC[C@]12C`, the outcome at Phospholipase A2 [2] and in the test listed under Sus scrofa was Active.
Turning to `C[C@H](CCC(=O)NCCS(=O)(=O)O)[C@H]1CC[C@H]2[C@@H]3[C@@H](O)C[C@@H]4C[C@H](O)CC[C@]4(C)[C@H]3CC[C@]12C` [TAURURSODIOL], the Activity entry at Phospholipase A2 [3] was “Dose-dependent effect”. Moreover, the Ki(app) (mole fraction) amounted to 0.000306 at Phospholipase A2 [4] and 0.005 at Phospholipase A2 [5]. Besides, the Kd at Phospholipase A2 [1] was found to be 10 µM.
Regarding `CC1=C\C/C=C(\C)CC/C=C(\C)CC[C@](O)(C(C)C)/C=C\1`, the outcome at Phospholipase A2 [6] was inactive. In addition, on Phospholipase A2 [3], the Activity result is “Dose-dependent effect”. The Ki(app) (mole fraction) on Phospholipase A2 [4] is 0.00325.
